# Measurements published in PMC10621021 (ACS Omega, 2023).
# pIC50: −log10 of the molar value. Where “and” joins values, the source holds several entries; their conditions need not be identical. Equal entries are not always repeated.
# What was measured:
# [1] = tested on: amastigote stages of Leishmania major; details: cited from earlier work
# [2] = tested on: L. amazonensis promastigotes; test: Antileishmanial activity against promastigotes of L. amazonensis; assay type: cell-based, Leishmania amazonensis; details: for pIC50: Leishmania amazonensis, 72 h, read-out: Promastigotes IC50, L. amazonensis promastigotes, MTT, 72 h, 6.25–100 μM; for antileishmanial activity on promastigotes (in words): L. amazonensis promastigotes, up to 100 μM
# In short: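 Log-phase promastigotes at 2 × 10^6 cells/mL exposed to compound 6.25–100 μM for 72 h at 25 °C. MTT (5 mg/mL solution) added for 4 h, absorbance read at 570 nm. Viability is expressed relative to untreated parasites. IC50 from three independent experiments; miltefosine was the reference.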
# [3] = tested on: HEPG2; test: MTT cell viability, HEPG2; assay type: cell-based, human; details: 25 μM
# [4] = tested on: MDA-MB-231; test: MTT cell viability, MDA-MB-231; assay type: cell-based, human; details: 25 μM
# [5] = tested on: intracellular amastigotes of L. amazonensis RFP; assay type: cell-based, Leishmania amazonensis; details: for antileishmanial activity on amastigotes (in words): L. amazonensis intracellular amastigotes, up to 100 μM
# In short: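 BALB/c peritoneal macrophages (3% thioglycolate-elicited), adherent, infected 10:1 with stationary-phase RFP-transfected L. amazonensis IFLA/BR/67/PH8 promastigotes. After 4 h, wash, then compound 12.5–100 μM for 72 h at 33 °C, 5% CO2. Lysis in deionized water, fluorescence Ex 540/Em 600 nm. IC50 from mean of three independent experiments.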
Compound,cytotoxicity on HEP-G2 (in words) [3],cytotoxicity on MDA-MB-231 (in words) [4],antileishmanial activity on promastigotes (in words) [2],antileishmanial activity on amastigotes (in words) [5],further results
"Cc1ccc(-c2c(-c3ccccc3)nc3ccccn23)cc1 [Compound 2, 2-phenyl-3-(p-tolyl)imidazo[1,2-a]pyridine]",,,,,pIC50 [1]: 5.40
"CC(C)(C)CC(C)(C)Nc1c(-c2ccc3c(c2)OCO3)nc2ncccn12 [Compound 14, 2-(benzo[d][1,3]dioxol-5-yl)-N-(2,4,4-trimethylpentan-2-yl)imidazo[1,2-a]pyrimidin-3-amine]",,,,,pIC50 [2]: 4.34
"CC(C)(C)CC(C)(C)Nc1c(-c2ccccc2)nc2ncccn12 [Compound 18, 2-phenyl-N-(2,4,4-trimethylpentan-2-yl)imidazo[1,2-a]pyrimidin-3-amine]",no any significant cytotoxicity,no any significant cytotoxicity,,,
"COc1ccc(-c2nc3ncccn3c2NC(C)(C)CC(C)(C)C)cc1O [Compound 22, 2-methoxy-5-(3-((2,4,4-trimethylpentan-2-yl)amino)imidazo[1,2-a]pyrimidin-2-yl)phenol]",no any significant cytotoxicity,no any significant cytotoxicity,not tolerated for the antileishmanial activity,not tolerated for the antileishmanial activity,
"CC(C)(C)CC(C)(C)Nc1c(-c2cccc([N+](=O)[O-])c2)nc2ncccn12 [Compound 23, 2-(3-nitrophenyl)-N-(2,4,4-trimethylpentan-2-yl)imidazo[1,2-a]pyrimidin-3-amine]",,,did not show any biological activity,did not show any biological activity,
"CC(C)(C)CC(C)(C)Nc1c(-c2cccc(C#N)c2)nc2ncccn12 [Compound 24, 3-(3-((2,4,4-trimethylpentan-2-yl)amino)imidazo[1,2-a]pyrimidin-2-yl)benzonitrile]",no any significant cytotoxicity,no any significant cytotoxicity,,,pIC50 [2]: > 5.00; Selectivity Index ([5]; SI: CC50 in peritoneal macrophages/IC50 in intracellular amastigotes): 10 and > 10
"CC(C)(C)CC(C)(C)Nc1c(-c2cccnc2)nc2ncccn12 [Compound 25, 2-(pyridin-3-yl)-N-(2,4,4-trimethylpentan-2-yl)imidazo[1,2-a]pyrimidin-3-amine]",no any significant cytotoxicity,no any significant cytotoxicity,evaded the activity,evaded the activity,
"CC(C)(C)CC(C)(C)Nc1c(-c2cccs2)nc2ncccn12 [Compound 26, 2-(thiophen-2-yl)-N-(2,4,4-trimethylpentan-2-yl)imidazo[1,2-a]pyrimidin-3-amine]",,,,showed an effect on L. amazonensis amastigotes only,
"CCCCc1nc2ncccn2c1NC(C)(C)CC(C)(C)C [Compound 27, 2-butyl-N-(2,4,4-trimethylpentan-2-yl)imidazo[1,2-a]pyrimidin-3-amine]",,,moderate activity,moderate activity,
"CCCCCCCCc1nc2ncccn2c1NC(C)(C)CC(C)(C)C [Compound 28, 2-octyl-N-(2,4,4-trimethylpentan-2-yl)imidazo[1,2-a]pyrimidin-3-amine]",,,moderate activity,moderate activity,
